In article PMC5289284 (Journal of medicinal chemistry, 2016):

How the values were obtained:
[1] = target: PI3Kγ (Homo sapiens, UniProt P48736); assay: PI3Kγ lipid kinase membrane capture assay; assay type: biochemical; details: for fold selective over PI3Kγ: PI4KIIIβ versus PI3Kγ; for potency for PI3Kγ compared with compound 1: relative to compound 1, Fig. 2A
Procedure, shortened: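 Radiometric membrane-capture assay. For PI3Kγ, 5nM enzyme was preincubated 15 min with test compound, then cold ATP plus γ32P-ATP was added for 15 min. PI3Kγ final conditions: 50mM HEPES pH 7.5, 100mM NaCl, 0.03% CHAPS, 10mM MgCl2, 80µM PIP2, 10µM ATP, 1uCi. PI4KIIIβ ran 30 min with 2.5nM enzyme, 100µM PI, Bis-Tris Propane pH 7.5, Triton X-100, 10µM ATP, 1uCi. Both used 2% DMSO final.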

[2] = target: vps34 (Homo sapiens, UniProt Q8NEB9); assay: vps34 lipid kinase membrane capture assay; assay type: biochemical; details: for inhibition of vps34: concentrations up to 20 µM, MnCl2; for potency for vps34 compared with compound 1: relative to compound 1, Fig. 2A
Procedure, shortened: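 Recombinant vps34 (10nM) was preincubated 15 min with test compound diluted in 10% DMSO/kinase buffer. Cold ATP plus γ32P-ATP (final 10µM ATP, 2.5uCi) was added and the reaction ran 1 hour. Final buffer: 50mM HEPES pH 7.5, 0.1% CHAPS, 2mM MnCl2, 1mM EGTA, 2mM DTT, 100µM PI, 500ng/µL BSA, 2% DMSO. Product was spotted on nitrocellulose and washed in 1M NaCl/1% phosphoric acid.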

[3] = target: PI3Kδ (Homo sapiens, UniProt O00329); assay: PI3Kδ lipid kinase membrane capture assay; assay type: biochemical; details: for fold selective over PI3Kδ: PI4KIIIβ versus PI3Kδ; for potency for PI3Kδ compared with compound 1: relative to compound 1, Fig. 2A
[4] = tested on: HCVcc genotype 2a reporter virus J6/JFH1-GLuc in Huh 7.5 cells; assay: HCV2a antiviral assay; assay type: cell-based, Hepatitis C virus; details: Huh 7.5 cells stably infected with J6/JFH1-GLuc, three days incubation
[5] = target: PI4KIIIβ (Homo sapiens, UniProt Q9UBF8); assay: PI4KIIIβ lipid kinase membrane capture assay; assay type: biochemical; details: for potency for PI4KIIIβ compared with compound 1: relative to compound 1, Fig. 2A
Procedure, shortened: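 Recombinant PI4KIIIβ with a phosphoinositide substrate and γ32P-ATP in a membrane-capture format. Test compound diluted into 10% DMSO and kinase assay buffer. After the reaction, a 4 µL aliquot was spotted on 0.2 µm nitrocellulose, dried 5 min under a heat lamp, then washed once for 30 s and 6×5 min in 1M NaCl/1% phosphoric acid.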

Sequence of PI3Kγ (P48736 whole entry): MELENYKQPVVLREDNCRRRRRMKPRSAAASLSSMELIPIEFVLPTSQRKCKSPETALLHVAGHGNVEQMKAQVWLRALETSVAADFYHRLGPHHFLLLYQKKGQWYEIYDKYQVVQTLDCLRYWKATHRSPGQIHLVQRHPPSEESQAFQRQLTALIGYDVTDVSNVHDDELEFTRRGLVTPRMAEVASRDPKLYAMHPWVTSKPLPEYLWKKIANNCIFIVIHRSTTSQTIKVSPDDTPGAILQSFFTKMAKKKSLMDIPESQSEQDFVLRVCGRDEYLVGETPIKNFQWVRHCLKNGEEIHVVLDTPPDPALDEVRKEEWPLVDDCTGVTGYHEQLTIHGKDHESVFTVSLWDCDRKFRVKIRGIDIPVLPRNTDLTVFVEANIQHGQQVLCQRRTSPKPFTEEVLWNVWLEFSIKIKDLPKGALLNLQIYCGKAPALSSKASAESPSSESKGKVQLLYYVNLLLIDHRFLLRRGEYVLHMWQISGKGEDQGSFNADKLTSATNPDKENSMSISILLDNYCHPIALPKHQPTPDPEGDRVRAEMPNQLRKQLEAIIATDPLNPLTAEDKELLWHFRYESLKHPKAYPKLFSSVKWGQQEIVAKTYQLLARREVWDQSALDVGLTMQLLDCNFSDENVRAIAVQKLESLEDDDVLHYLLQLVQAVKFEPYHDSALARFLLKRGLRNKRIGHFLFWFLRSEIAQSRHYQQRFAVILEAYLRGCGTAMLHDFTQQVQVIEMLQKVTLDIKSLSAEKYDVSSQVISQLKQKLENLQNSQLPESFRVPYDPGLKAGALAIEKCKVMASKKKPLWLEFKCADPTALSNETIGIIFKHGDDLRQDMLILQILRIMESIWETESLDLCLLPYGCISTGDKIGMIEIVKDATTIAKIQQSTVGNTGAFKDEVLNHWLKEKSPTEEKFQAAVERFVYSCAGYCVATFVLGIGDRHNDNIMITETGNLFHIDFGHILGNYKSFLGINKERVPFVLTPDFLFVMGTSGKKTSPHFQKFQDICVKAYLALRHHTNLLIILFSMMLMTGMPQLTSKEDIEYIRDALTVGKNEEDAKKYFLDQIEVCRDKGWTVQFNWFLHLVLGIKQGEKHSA
Sequence of vps34 (Q8NEB9 whole entry): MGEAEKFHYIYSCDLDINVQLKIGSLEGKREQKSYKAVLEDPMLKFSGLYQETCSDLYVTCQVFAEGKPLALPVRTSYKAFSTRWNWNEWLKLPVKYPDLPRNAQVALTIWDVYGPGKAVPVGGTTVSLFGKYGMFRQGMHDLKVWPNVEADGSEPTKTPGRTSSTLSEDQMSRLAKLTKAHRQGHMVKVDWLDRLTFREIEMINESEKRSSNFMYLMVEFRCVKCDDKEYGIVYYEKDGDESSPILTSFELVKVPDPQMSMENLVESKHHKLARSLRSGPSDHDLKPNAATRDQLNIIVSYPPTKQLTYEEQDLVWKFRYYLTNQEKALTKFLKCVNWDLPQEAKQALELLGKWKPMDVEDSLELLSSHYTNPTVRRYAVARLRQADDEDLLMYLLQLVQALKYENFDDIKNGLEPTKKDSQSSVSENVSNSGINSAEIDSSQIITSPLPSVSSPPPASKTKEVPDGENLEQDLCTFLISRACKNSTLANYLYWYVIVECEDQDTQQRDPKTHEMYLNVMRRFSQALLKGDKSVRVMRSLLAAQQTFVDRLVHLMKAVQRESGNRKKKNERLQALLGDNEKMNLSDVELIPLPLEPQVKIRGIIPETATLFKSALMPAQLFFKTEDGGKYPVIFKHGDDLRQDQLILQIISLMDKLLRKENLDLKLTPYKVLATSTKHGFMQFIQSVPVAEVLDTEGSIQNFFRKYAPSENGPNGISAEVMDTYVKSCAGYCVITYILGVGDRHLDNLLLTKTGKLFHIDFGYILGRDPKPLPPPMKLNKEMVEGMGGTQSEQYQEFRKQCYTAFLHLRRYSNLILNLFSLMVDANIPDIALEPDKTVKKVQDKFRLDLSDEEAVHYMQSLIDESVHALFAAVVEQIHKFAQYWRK
Sequence of PI4KIIIβ (Q9UBF8 whole entry): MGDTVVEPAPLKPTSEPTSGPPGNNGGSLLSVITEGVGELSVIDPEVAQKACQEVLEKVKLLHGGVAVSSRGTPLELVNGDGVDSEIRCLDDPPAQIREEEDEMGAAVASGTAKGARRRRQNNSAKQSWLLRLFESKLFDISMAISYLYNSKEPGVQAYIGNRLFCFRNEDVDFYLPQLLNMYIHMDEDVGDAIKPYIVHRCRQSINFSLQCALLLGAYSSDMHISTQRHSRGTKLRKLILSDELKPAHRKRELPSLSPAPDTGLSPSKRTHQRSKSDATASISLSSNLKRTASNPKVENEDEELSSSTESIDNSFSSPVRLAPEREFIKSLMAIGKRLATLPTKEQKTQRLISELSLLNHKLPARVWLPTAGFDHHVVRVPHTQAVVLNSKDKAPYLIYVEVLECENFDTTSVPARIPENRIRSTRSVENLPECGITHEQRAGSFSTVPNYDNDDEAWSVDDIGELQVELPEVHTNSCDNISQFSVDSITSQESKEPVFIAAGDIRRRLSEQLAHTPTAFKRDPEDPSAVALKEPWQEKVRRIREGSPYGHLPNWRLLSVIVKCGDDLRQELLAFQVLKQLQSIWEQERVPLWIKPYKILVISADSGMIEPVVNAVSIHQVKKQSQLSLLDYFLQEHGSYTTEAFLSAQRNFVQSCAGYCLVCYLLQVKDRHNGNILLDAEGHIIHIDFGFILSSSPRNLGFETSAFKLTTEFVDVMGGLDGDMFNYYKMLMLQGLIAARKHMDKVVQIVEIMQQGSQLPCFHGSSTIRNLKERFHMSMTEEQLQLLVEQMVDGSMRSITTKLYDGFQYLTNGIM
Sequence of PI3Kδ (O00329 whole entry): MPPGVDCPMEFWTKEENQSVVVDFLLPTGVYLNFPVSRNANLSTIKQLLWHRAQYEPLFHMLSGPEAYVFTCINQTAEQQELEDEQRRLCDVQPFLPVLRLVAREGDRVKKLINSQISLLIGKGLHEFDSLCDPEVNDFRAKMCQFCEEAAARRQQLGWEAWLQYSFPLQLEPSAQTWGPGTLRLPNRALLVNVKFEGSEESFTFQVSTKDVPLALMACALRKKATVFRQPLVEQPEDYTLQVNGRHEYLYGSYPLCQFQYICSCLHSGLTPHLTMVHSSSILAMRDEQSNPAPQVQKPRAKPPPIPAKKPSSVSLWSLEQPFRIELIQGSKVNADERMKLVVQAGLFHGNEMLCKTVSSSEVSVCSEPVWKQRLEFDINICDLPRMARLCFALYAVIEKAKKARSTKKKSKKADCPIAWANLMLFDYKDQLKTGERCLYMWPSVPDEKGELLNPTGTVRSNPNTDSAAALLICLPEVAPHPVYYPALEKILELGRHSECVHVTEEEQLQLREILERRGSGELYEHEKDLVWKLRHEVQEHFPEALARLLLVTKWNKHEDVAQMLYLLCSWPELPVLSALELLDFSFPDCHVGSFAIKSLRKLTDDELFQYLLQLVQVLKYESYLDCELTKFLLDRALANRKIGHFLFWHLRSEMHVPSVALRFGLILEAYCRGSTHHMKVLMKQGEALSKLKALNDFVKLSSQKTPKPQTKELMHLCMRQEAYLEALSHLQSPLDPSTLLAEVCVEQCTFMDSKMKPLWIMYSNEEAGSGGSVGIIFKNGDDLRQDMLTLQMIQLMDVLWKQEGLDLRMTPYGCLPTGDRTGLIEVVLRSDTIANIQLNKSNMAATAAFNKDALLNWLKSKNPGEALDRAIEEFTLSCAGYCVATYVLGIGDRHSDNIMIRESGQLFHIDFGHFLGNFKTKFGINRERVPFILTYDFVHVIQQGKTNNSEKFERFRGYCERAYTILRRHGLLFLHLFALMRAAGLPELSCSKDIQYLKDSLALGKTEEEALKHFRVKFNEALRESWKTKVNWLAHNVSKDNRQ
Sequence of PI3Kδ (P27986 whole entry partner): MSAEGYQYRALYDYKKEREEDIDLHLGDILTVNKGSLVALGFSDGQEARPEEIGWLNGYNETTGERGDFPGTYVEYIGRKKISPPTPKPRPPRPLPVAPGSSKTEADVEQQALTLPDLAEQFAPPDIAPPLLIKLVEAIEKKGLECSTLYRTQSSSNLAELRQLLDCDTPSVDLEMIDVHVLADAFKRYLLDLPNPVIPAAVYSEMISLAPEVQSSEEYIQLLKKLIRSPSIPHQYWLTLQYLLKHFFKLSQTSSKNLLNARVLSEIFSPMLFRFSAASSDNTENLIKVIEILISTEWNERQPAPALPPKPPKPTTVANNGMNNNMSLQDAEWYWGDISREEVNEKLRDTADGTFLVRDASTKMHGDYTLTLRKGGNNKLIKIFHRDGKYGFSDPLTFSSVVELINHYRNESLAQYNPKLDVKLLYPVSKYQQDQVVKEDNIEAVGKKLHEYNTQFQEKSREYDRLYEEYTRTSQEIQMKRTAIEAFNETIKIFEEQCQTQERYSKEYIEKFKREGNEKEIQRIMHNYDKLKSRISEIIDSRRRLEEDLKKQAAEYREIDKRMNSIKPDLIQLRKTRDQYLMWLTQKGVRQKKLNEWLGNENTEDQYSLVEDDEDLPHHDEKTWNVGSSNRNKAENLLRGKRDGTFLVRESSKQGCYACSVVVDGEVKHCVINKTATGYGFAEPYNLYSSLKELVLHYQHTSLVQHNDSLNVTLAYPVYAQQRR

fold selective over PI3Kγ [1] [fold]	potency for PI4KIIIβ compared with compound 1 [5]	Compound	fold selective over PI3Kδ [3] [fold]	also measured
–	large increase in potency	CC(=O)Nc1nc(C)c(-c2ccc(Cl)c(S(=O)(=O)Nc3ccc(O)cc3)c2)s1 [compound 6]	–	potency for PI3Kγ compared with compound 1 [1]: large increase in potency; potency for vps34 compared with compound 1 [2]: large increase in potency; potency for PI3Kδ compared with compound 1 [3]: large increase in potency
> 90	–	Cc1nc(NC(=O)C2CCCC2)sc1-c1ccc(Cl)c(S(=O)(=O)NCCO)c1 [compound 5]	–	–
–	slight increase in potency	CC(=O)Nc1nc(C)c(-c2ccc(Br)c(S(=O)(=O)NCCO)c2)s1 [compound 2]	–	potency for PI3Kγ compared with compound 1 [1]: slight decrease in potency; potency for vps34 compared with compound 1 [2]: slight increase in potency; potency for PI3Kδ compared with compound 1 [3]: slight increase in potency
> 600	–	Cc1nc(NC(=O)C(C)(C)C)sc1-c1ccc(Cl)c(S(=O)(=O)NCCO)c1 [compound 4]	–	–
> 40	increase in potency	COc1ccc(-c2sc(NC(C)=O)nc2C)cc1S(=O)(=O)NCCO [compound 3]	> 40	–

Compound	fold selective over PI3Kγ [1] [fold]	potency for PI4KIIIβ compared with compound 1 [5]	fold selective over PI3Kδ [3] [fold]	also measured
COc1ccc(-c2sc(NC(=O)C3CCCC3)nc2C)cc1S(=O)(=O)Nc1ccc(O)cc1 [compound 9]	> 140	–	> 20	inhibition of vps34 [2]: no inhibition; anti-viral activity against Hepatitis C Virus and toxicity [4]: best combination of anti-viral efficacy, and lowest toxicity
CC(=O)Nc1nc(C)c(-c2ccc(Cl)c(S(=O)(=O)Nc3ccc(F)cc3)c2)s1 [compound 7]	–	minimal differences in both potency and specificity	–	–
COc1ccc(-c2sc(NC(=O)C(C)(C)C)nc2C)cc1S(=O)(=O)Nc1ccc(O)cc1 [compound 10]	> 1000	–	> 200	fold selective for PI4KIIIβ across all enzymes tested ([5]; panel of nine related lipid kinases): > 200 fold; inhibition of vps34 [2]: no inhibition; anti-viral activity against Hepatitis C Virus and toxicity [4]: best combination of anti-viral efficacy, and lowest toxicity
